# Activity calls are given as the source filed them. The calls are words filed in the database; no cut-off is given here.
# Legend:
# [1] = target: T1, Free fatty acid receptor 1 (Homo sapiens, UniProt O14842); assay: Agonist activity at human FFA1 transfected in 1321N1 cells assessed as calcium mobilization by microplate assay; assay type: functional, cell-based
# Procedure, shortened: (§1)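 Calcium mobilization in hFFA1-expressing cells was measured as full concentration-response curves and reported as pEC50. Efficacy is % of the response to 10 μM of the reference agonist.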
# [2] = target: Free fatty acid receptor 2 (Homo sapiens) (UniProt O15552); assay: Agonist activity at human GPR43 in HEK293 cells
# [3] = target: Free fatty acid receptor 3 (Homo sapiens) (UniProt O14843); assay: Agonist activity at human GPR41 in HEK293 cells
# [4] = target: T1, Free fatty acid receptor 1; assay: Agonist activity at human FFA1 transfected in 1321N1 cells assessed as calcium mobilization by microplate assay relative to 10 uM TUG-20; assay type: functional, cell-based; procedure, shortened: as §1
# [5] = target: T2, Peroxisome proliferator-activated receptor gamma (Homo sapiens) (UniProt P37231); assay: Transactivation of human PPARgamma ligand binding domain transfected in mouse embryo fibroblasts assessed as renilla luciferase activity at 10 uM by luminometry relative to 1 uM rosiglitazone
# T2 sequence (whole entry): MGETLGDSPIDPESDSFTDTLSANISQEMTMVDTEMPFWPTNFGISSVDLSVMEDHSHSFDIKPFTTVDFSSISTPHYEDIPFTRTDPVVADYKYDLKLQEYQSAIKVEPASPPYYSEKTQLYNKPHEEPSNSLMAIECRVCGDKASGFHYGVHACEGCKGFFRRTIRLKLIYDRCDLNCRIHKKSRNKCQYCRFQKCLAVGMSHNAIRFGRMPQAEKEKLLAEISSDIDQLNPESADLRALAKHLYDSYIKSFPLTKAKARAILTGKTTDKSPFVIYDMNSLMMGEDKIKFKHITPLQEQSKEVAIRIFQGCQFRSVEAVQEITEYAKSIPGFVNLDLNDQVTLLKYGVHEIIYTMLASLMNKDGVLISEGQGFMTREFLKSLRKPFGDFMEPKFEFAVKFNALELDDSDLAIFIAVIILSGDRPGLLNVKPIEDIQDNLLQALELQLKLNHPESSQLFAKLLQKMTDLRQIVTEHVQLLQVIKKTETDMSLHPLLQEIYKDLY
# [6] = species on record: Homo sapiens; assay: Selectivity for human FFA1 over human PPARgamma
# [7] = Cytotoxicity in mouse embryo fibroblasts at 100 uM; assay type: cell-based; conditions: fibroblast
# [8] = target: T2, Peroxisome proliferator-activated receptor gamma (Homo sapiens); assay: Transactivation of human PPARgamma ligand binding domain transfected in mouse embryo fibroblasts assessed as renilla luciferase activity at 1 uM after 18 hrs by luminometry relative to 1 uM rosiglitazone
# [9] = target: T1, Free fatty acid receptor 1; assay: Agonist activity at human FFA1 transfected in 1321N1 cells under serum-free condition up to 1 hr by dynamic mass redistribution optical biosensor assay; assay type: functional, cell-based
# Procedure, shortened: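 hFFA1-transfected 1321N1 cells were exposed to a range of agonist concentrations. Label-free dynamic mass redistribution was tracked over time as the resonant wavelength shift (pm), a read-out of receptor activation. pEC50 was taken from concentration-response curves of this signal.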
# [10] = system: INS-1E; assay: Induction of 2.8 mM glucose-stimulated insulin secretion in rat INS-1E cells at 10 uM after 1 hr by radioimmunoassay; assay type: functional, cell-based
# [11] = target: T2, Peroxisome proliferator-activated receptor gamma (Homo sapiens); assay: Transactivation of human PPARgamma ligand binding domain transfected in mouse embryo fibroblasts at 100 uM after 18 hrs analyzed by photinus and renilla luciferase activity by luminometry relative to 1 uM rosiglitazone
# [12] = Induction of 12 mM glucose-stimulated insulin secretion in rat INS-1E cells at 10 uM after 1 hr by radioimmunoassay; assay type: functional
# T1 sequence (O14842 whole entry): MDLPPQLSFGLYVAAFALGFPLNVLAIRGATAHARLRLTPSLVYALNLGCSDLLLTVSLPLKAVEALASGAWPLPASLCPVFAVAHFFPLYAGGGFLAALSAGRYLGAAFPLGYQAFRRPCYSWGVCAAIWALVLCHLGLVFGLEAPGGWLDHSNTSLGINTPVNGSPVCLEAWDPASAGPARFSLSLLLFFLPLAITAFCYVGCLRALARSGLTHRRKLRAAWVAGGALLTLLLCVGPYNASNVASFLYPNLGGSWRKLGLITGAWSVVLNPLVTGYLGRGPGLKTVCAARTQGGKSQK
# Chain of Free fatty acid receptor 3 (Homo sapiens) (O14843 whole entry, looked up): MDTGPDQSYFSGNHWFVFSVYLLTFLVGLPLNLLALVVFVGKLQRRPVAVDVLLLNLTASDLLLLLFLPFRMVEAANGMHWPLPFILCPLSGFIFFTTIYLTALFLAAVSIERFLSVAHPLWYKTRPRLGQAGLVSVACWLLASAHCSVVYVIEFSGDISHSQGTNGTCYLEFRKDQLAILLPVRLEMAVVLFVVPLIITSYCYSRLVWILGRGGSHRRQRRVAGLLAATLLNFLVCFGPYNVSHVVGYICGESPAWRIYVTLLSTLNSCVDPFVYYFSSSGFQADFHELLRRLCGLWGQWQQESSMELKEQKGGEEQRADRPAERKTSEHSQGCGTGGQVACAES
# Chain of Free fatty acid receptor 2 (Homo sapiens) (O15552 whole entry, looked up): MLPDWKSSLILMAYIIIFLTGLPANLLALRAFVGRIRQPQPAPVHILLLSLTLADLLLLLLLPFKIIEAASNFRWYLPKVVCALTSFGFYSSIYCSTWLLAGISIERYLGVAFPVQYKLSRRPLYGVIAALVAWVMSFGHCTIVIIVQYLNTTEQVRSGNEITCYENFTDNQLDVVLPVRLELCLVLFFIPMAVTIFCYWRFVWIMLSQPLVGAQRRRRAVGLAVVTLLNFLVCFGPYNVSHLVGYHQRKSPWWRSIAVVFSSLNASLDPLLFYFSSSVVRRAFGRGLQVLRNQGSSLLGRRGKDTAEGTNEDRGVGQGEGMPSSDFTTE
EC50 [1],Activity [2],Activity [3],Efficacy [4],Activity [5],fold change (FC) [6],Activity [8],Activity [9],Activity [11],Compound,Activity [7],Activity [10],Activity [12]
1070 nM,inactive,inactive,97%,15%,> 100,inactive,–,–,O=C(O)CCc1ccc(NCc2ccccc2-c2ccccc2)cc1,Toxic,–,–
–,inactive,inactive,114%,–,> 100,inactive,Active,86%,Cc1ccccc1-c1cccc(CNc2ccc(CCC(=O)O)cc2)c1,–,inactive,55%
